18 compounds from ChEMBL document CHEMBL4130366, “Design, synthesis and antiproliferative activity of thiazolo[5,4-d]pyrimidine derivatives through the atom replacement strategy” (Eur J Med Chem, 2017) can be followed below.

One data set deals with MCF7. Put plainly: Antiproliferative activity against human MCF7 cells after 72 hrs by MTT assay. The class given is functional, cell-based. The following applies: MCF7, 72 h. The method, boiled down: (§1)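 Cells in exponential growth plated at 3,000 per well, left 24 h, then medium replaced with fresh medium carrying a range of compound concentrations; 72 h exposure, MTT read at 570 nm.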

Data set [1] relates to HGC-27. Put plainly: Antiproliferative activity against human HGC27 cells after 72 hrs by MTT assay. The class given is functional, cell-based. The following applies: HGC-27, 72 h. The method, boiled down:
as §1

The test system of another data set is ECa-109 cell line. The data set is described as follows: Antiproliferative activity against human EC109 cells after 72 hrs by MTT assay. It is filed as functional, cell-based. The following applies: ECa-109, 72 h. The method, boiled down: as §1
Another data set relates to MGC-803. The data set is described as follows: Antiproliferative activity against human MGC803 cells after 72 hrs by MTT assay. The following applies: MGC-803, 72 h. It is filed as functional, cell-based. Summed up: as §1
For a further data set, the system named is GES1. The data set is described as follows: Cytotoxicity against human GES-1 cells assessed as reduction in cell viability after 72 hrs by MTT assay. It is filed as cell-based. As to conditions: GES1, 72 h. Summed up:
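Normal human gastric epithelial cells in exponential growth seeded at 3,000 cells/well, allowed 24 h, then medium replaced with fresh medium containing a range of compound concentrations. Exposure 72 h, then MTT, viability read at 570 nm.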

Data set [2] concerns HGC-27. Put plainly: Induction of apoptosis in human HGC27 cells assessed as apoptotic cells at 5 uM after 24 hrs by Annexin-V-FITC/propidium iodide-double staining based flow cytometry (reference value: 1.8%). The class given is functional.
In data set [3] the test system is HGC-27. The data set is described as follows: Induction of apoptosis in human HGC27 cells assessed as chromatin shrinkage at 2 to 5 uM after 24 hrs by Hoechst 33258 staining-based fluorescence microscopy. The class given is functional, cell-based. The method, boiled down:
(§2)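 HGC-27 at 2×10⁵/well attached overnight, exposed to compound at several concentrations for 24 h, then stained with Hoechst 33258 for 30 min in the dark. Morphology scored by fluorescence microscopy.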

Data set [4] deals with HGC-27. The data set is described as follows: Induction of apoptosis in human HGC27 cells after 24 hrs by Annexin-V-FITC/propidium iodide-double staining based flow cytometry. The class given is functional, cell-based.
In data set [5] the test system is HGC-27. Put plainly: Induction of apoptosis in human HGC27 cells assessed as cell rounding at 2 to 5 uM after 24 hrs by Hoechst 33258 staining-based fluorescence microscopy. It is filed as functional. Summed up:
as §2

The subject of data set [6] is HGC-27. Put plainly: Induction of apoptosis in human HGC27 cells assessed as increase in cleaved caspase 9 expression after 24 hrs by Western blot analysis. The class given is functional, cell-based. Summed up: (§3)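 HGC-27 exposed to compound at several concentrations for 24 h, lysed in RIPA with protease inhibitors for 30 min, spun at 12,000 rpm for 10 min at 4 °C. Protein measured by BCA, run on SDS-PAGE, transferred to nitrocellulose. Blocked with 5% skim milk for 2 h, primary antibodies overnight at 4 °C, secondary 1:5000 for 2 h, ECL detection.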

The nature of data set [7]: Selectivity index, ratio of IC50 for human GES-1 cells to IC50 for human HGC27 cells. The class given is toxicity. As to conditions: GES-1 cells and HGC27 cells, read-out: Ratio IC50. The method, boiled down: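 GES-1 normal gastric epithelial cells and HGC-27 tested by the same MTT protocol (3,000 cells/well, 24 h attachment, 72 h exposure, 570 nm). SI calculated as IC50(GES-1)/IC50(HGC-27). IC50s are means ± SD of three independent experiments.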

For data set [8], the system named is HGC-27. Put plainly: Induction of apoptosis in human HGC27 cells assessed as apoptotic cells at 2 uM after 24 hrs by Annexin-V-FITC/propidium iodide-double staining based flow cytometry (reference value: 1.8%). The class given is functional.
Data set [9] deals with HGC-27. The data set is described as follows: Induction of apoptosis in human HGC27 cells assessed as decrease in Bcl2 expression up to 5 uM after 24 hrs by Western blot analysis. The class given is functional, cell-based. The method, boiled down: as §3
The test system of data set [10] is HGC-27. Put plainly: Antimigratory activity in human HGC27 cells after 48 hrs by wound healing assay. It is filed as functional, cell-based. Summed up:
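HGC-27 grown in 24-well plates, monolayer scratched with a 10 µL pipette tip, then exposed to compound at several concentrations. Wound closure photographed by inverted microscope after the incubation times stated.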

For data set [11], the system named is HGC-27. Put plainly: Induction of apoptosis in human HGC27 cells assessed as apoptotic cells at 1 uM after 24 hrs by Annexin-V-FITC/propidium iodide-double staining based flow cytometry (reference value: 1.8%). It is filed as functional.
The test system of data set [12] is HGC-27. Put plainly: Induction of apoptosis in human HGC27 cells assessed as increase in Bax expression after 24 hrs by Western blot analysis. The class given is functional, cell-based. Summed up: as §3
In data set [13] the test system is HGC-27. Put plainly: Inhibition of colony formation in human HGC27 cells at 4 uM after 9 days by crystal violet staining based assay. It is filed as functional. As to conditions: HGC-27, 216 h. The method, boiled down:
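HGC-27 seeded at 1000 cells/well, 24 h, then fresh medium with compound for 9 days. PBS washes, 4% paraformaldehyde fixation, 0.1% crystal violet stain. Colonies (>10 cells) counted from images. Inhibition rate = (1 − treated count/control count) × 100%. Triplicate.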

Data set [14] has as its system HGC-27. The data set is described as follows: Induction of apoptosis in human HGC27 cells assessed as formation of apoptotic bodies at 2 to 5 uM after 24 hrs by Hoechst 33258 staining-based fluorescence microscopy. The class given is functional, cell-based. The method, boiled down: as §2
The subject of data set [15] is HGC-27. The data set is described as follows: Induction of apoptosis in human HGC27 cells assessed as increase in cleaved caspase 3 expression after 24 hrs by Western blot analysis. The class given is functional, cell-based. The method, boiled down:
as §3

The source made the active and inactive calls. The calls are words filed in the database; no cut-off is given here.

In the case of `CCCSc1nc(Sc2ccc(C)cc2)c2nc(Nc3cccc4ccccc34)sc2n1`, the 50% inhibitory concentration (IC50) in the data set on MCF7 was > 64 µM; in the data set with HGC-27 [1] it was > 64 µM; with ECa-109 cell line, > 64 µM; in the data set on MGC-803, 46.2 µM.
Take `CCCSc1nc(Sc2nncs2)c2nc(Nc3ccccn3)sc2n1`: the IC50 in the data set with MCF7 is 11.6 µM; in the data set on HGC-27 [1], 18.2 µM; in the data set on ECa-109 cell line, > 64 µM; in the data set on MGC-803, 10.2 µM.
Taken in the same sequence, the figures for `CCCSc1nc(Sc2ccc(Cl)cc2)c2nc(Nc3ccccc3)sc2n1` were 44.2 µM, 8.87 µM, 19.6 µM and 9.33 µM.
Taken in the same sequence, the figures for `CCCSc1nc(Sc2ccc(C)cc2)c2nc(Nc3ccccc3)sc2n1` were > 64 µM, 4.65 µM, 25 µM and 4.73 µM.
Taken in the same sequence, the figures for `CCCSc1nc(Sc2nnc(N)s2)c2nc(Nc3ccccc3)sc2n1` were > 64 µM, > 64 µM, > 64 µM and 12.8 µM.
With `CCCSc1nc(Sc2nccs2)c2nc(Nc3ccccc3)sc2n1`, the half-inhibitory concentration (IC50) is > 64 µM with MCF7, 2.21 µM in the data set with HGC-27 [1], > 64 µM with ECa-109 cell line and 23.4 µM in the data set on MGC-803.
For `c1ccc(CSc2nc(Sc3nncs3)c3nc(Nc4ccccc4)sc3n2)cc1`, the IC50 was 38.7 µM with MCF7, 18.9 µM in the data set on HGC-27 [1], 10.6 µM in the data set on ECa-109 cell line and > 64 µM in the data set on MGC-803.
Taken in the same sequence, the figures for `CCCSc1nc(Sc2nncs2)c2nc(Nc3cccc4ccccc34)sc2n1` were > 64 µM, 22.7 µM, > 64 µM and > 64 µM.
Taken in the same sequence, the figures for `CCCSc1nc(Sc2nccn2C)c2nc(Nc3ccccc3)sc2n1` were > 64 µM, 4.03 µM, > 64 µM and 30 µM.
Turning to `CCCSc1nc(Sc2ccc(C)cc2)c2nc(Nc3ccccn3)sc2n1`, the IC50 with MCF7 is 34.2 µM; in the data set with HGC-27 [1] it was 7.28 µM; with ECa-109 cell line, > 64 µM; in the data set on MGC-803, > 64 µM.
Consider `CCCSc1nc(Sc2ncccn2)c2nc(Nc3ccccn3)sc2n1`, for which the IC50 was > 64 µM with MCF7, 12.2 µM in the data set on HGC-27 [1], > 64 µM in the data set with ECa-109 cell line and 11.2 µM with MGC-803.
`CCCSc1nc(Sc2nc3ccccc3s2)c2nc(Nc3ccccc3)sc2n1`: the IC50 is > 64 µM with MCF7, 12.2 µM with HGC-27 [1], 24.3 µM in the data set on ECa-109 cell line and 14.2 µM with MGC-803.
Taken in the same sequence, the figures for `CCCSc1nc(Sc2nnnn2CCN(C)C)c2nc(Nc3ccccc3)sc2n1` were 14.5 µM, 6.51 µM, > 64 µM and 18.5 µM.
Taken in the same sequence, the figures for `CCCSc1nc(Sc2ccc(C)cc2)c2nc(Nc3cc(OC)c(OC)c(OC)c3)sc2n1` were > 64 µM, 6.03 µM, 23.9 µM and > 64 µM.
Taken in the same sequence, the figures for `CCCSc1nc(Sc2ncccn2)c2nc(Nc3ccccc3)sc2n1` were 13.2 µM, 9.55 µM, 49.6 µM and 9.82 µM.
Turning to `O=c1[nH]cc(F)c(=O)[nH]1` [FLUOROURACIL], the IC50 was 7.21 µM in the data set with MCF7, 8.59 µM in the data set with GES1, 11 µM in the data set with HGC-27 [1] and 5.01 µM with ECa-109 cell line.
`CCCSc1nc(Sc2nncs2)c2nc(Nc3ccccc3)sc2n1`: the IC50 in the data set with MCF7 is 8.55 µM; in the data set on HGC-27 [1] it was 5.07 µM; with ECa-109 cell line it was > 64 µM; in the data set on MGC-803, 10.7 µM.
On to `Cc1ccc(Sc2nc(SCc3ccccc3)nc3sc(Nc4ccccc4)nc23)cc1`, for which the Activity with HGC-27 [2] was 67.9%; in the data set with HGC-27 [4], “Dose-dependent effect”; in the data set with HGC-27 [6], “Dose-dependent effect”; in the data set with HGC-27 [8], 31.8%; in the data set on HGC-27 [10], “Dose-dependent effect”; in the data set with HGC-27 [11], 10.01%. Further, the Activity result in the data set with HGC-27 [12] and in the data set on HGC-27 [15] was “Dose-dependent effect” throughout. Besides, the IC50 was 8.55 µM in the data set on MCF7; 29.4 µM in the data set with GES1; 1.22 µM in the data set on HGC-27 [1]; 2.69 µM in the data set with ECa-109 cell line; 12.2 µM with MGC-803. Moreover, the outcome in the data set on HGC-27 [3], in the data set on HGC-27 [5], in the data set with HGC-27 [9] and with HGC-27 [14] was Active. For the same compound, the selectivity ratio in data set [7] amounted to 24.1. In the data set on HGC-27 [13], this compound had an inhibition at 4 µM of 79%.
